Published values gathered from unrelated publications.
Compare with care: the assays were run in different laboratories.
Observed: cell growth or viability

Structure (SMILES) | cell line | technique | concentration | time | endpoint | value
NCCC(=O)Nc1ccccc1/N=c1\cc(-c2ccc3nc(N)oc3c2)oc2ccc(O)cc12 | HCT-116 | CCK-8 | 1 µM | – | inhibition | 15%
O=C(NCc1cn(Cc2ccc(Br)cc2)nn1)Nc1ccc(Cl)cc1 | PC-9 | CCK-8 | 20 µM | 72 h | viability | 111%
O=C(Nc1ccc(F)cc1)Nc1nc2cc(-c3ccc4ncn(Cc5ccccc5)c(=O)c4c3)ccc2s1 | PC-9 | MTT | – | 72 h | IC50 | 7.3 µM
CCCCCCCCCCCCCCCCCCOc1ccc(CC(=O)OCC[N+]2(C)CCCCC2)cc1 | EKVX | SRB | 10 µM | – | inhibition | 2.11%
CC(C)NC(=O)Nc1nc2cc(-c3ccc4ncn(Cc5ccccc5)c(=O)c4c3)ccc2s1 | PC-9 | MTT | – | 72 h | IC50 | > 20 µM
COc1ccc2/c(=N/c3ccccc3NC(=O)N3CCOCC3)cc(-c3ccc4c(c3)OCCO4)oc2c1 | HCT-116 | CCK-8 | 1 µM | – | inhibition | 11.6%
C[C@H](Nc1ccc2c(c1)OCCn1cc(N3C(=O)OC[C@H]3C(F)F)nc1-2)C(N)=O | SK-OV-3 | ATP luminescence | – | 5 days | EC50 | 0.0574 µM
COc1ccc(NC(=O)Nc2cccc(-c3cn(Cc4ccccc4C)nn3)c2)cc1 | PC-9 | CCK-8 | 50 µM | 72 h | viability | 98.2%
CCCCCCCCCCCCCCCCCCOc1ccc(CC(=O)OCCC[N+](C)(C)C)cc1 | EKVX | SRB | 10 µM | – | inhibition | 3.92%
COc1ccc(NC(=O)Nc2cccc(-c3cn(Cc4ccc(Br)cc4)nn3)c2)cc1 | PC-9 | CCK-8 | 20 µM | 72 h | viability | 141%
CCCCCCCCCCCCCCCCCCOc1cccc(CC(=O)OCCC[N+](C)(C)C)c1 | EKVX | SRB | 10 µM | – | inhibition | 4.64%
COc1ccc(NC(=O)Nc2cccc(-c3cn(Cc4ccc(C)cc4)nn3)c2)cc1 | PC-9 | CCK-8 | 20 µM | 72 h | viability | 159%
O=C(Nc1ccc(-c2cn(Cc3ccc(Br)cc3)nn2)cc1)Nc1ccccc1Br | PC-9 | CCK-8 | 50 µM | 72 h | viability | 106%
Cc1nc(Nc2ncc(C(=O)Nc3c(C)cccc3Cl)s2)cc(N2CC[C@H](O)C2)n1 | Raji | ATP luminescence | 10 µM | 72 h | inhibition | -2%
NC(=O)C1CCCN1C(=O)Nc1ccccc1/N=c1\cc(-c2ccc3c(c2)OCCO3)oc2cc(F)ccc12 (stereo not drawn) | HCT-116 | CCK-8 | 1 µM | – | inhibition | 13.6%
O=C(Nc1ccc(Cl)cc1)Nc1ccc(-c2cn(Cc3cccc(Cl)c3)nn2)cc1 | PC-9 | CCK-8 | 50 µM | 72 h | viability | 76.4%
CCCCCCCCCCCCCCCCCCOc1ccccc1CC(=O)OCC[N+]1(C)CCCCC1 | EKVX | SRB | 10 µM | – | inhibition | 36.9%
O=C(Nc1ccc(Cl)cc1)Nc1cccc(-c2cn(Cc3cccc(Br)c3)nn2)c1 | PC-9 | CCK-8 | 20 µM | 72 h | viability | 101%
NCC(=O)Nc1ccccc1/N=c1\cc(-c2ccc3c(c2)OCO3)oc2c([N+](=O)[O-])cccc12 | HCT-116 | CCK-8 | 1 µM | – | inhibition | 12.2%
CCCS(=O)(=O)Oc1cc(C=NNC(=O)c2nc3ccccc3s2)ccc1OC | HCT-116 | MTT | 100 µM | 48 h | cell death | 42.7%
O=C(Nc1ccc(Cl)cc1)Nc1nc2cc(-c3ccc4ncn(Cc5ccccc5)c(=O)c4c3)ccc2s1 | PC-9 | MTT | – | 72 h | IC50 | > 20 µM

Structure (SMILES) | cell line | technique | concentration | time | endpoint | value
N[C@@H](CO)C(=O)Nc1ccccc1/N=c1\cc(-c2ccc3c(c2)OCO3)oc2ccccc12 | HCT-116 | CCK-8 | 1 µM | – | inhibition | 12.2%
CCCCCCCCCCCCCCCCCCOc1ccccc1CC(=O)OCCC[N+](C)(C)C | EKVX | SRB | 10 µM | – | inhibition | 21%
Cc1nc(NC(=O)N2CCC[C@H]2C(N)=O)sc1-c1ccnc(C(C)(C)C(F)(F)F)c1 | AGS | ATP luminescence | – | 5 days | EC50 | 3.01 µM
CNCCC(=O)Nc1ccccc1/N=c1\cc(-c2ccc3nc(N)oc3c2)oc2ccccc12 | HCT-116 | CCK-8 | 1 µM | – | inhibition | 76.8%
O=C(Nc1cccc(C(F)(F)F)c1)Nc1nc2cc(-c3ccc4ncn(CCN5CCOCC5)c(=O)c4c3)ccc2s1 | PC-9 | MTT | – | 72 h | IC50 | > 20 µM
O=C(Nc1ccc(Cl)cc1)Nc1ccc(-c2cn(Cc3ccc(Cl)cc3)nn2)cc1 | PC-9 | CCK-8 | 20 µM | 72 h | viability | 86%
O=C(Nc1ccccc1/N=c1\cc(-c2ccc3c(c2)OCO3)oc2ccccc12)N1CCOCC1 | HCT-116 | CCK-8 | 1 µM | – | inhibition | 11.2%
COc1cccc(NC(=O)Nc2nc3cc(-c4ccc5ncn(Cc6ccccc6)c(=O)c5c4)ccc3s2)c1 | PC-9 | MTT | – | 72 h | IC50 | > 20 µM
N#CCCN(C(=O)CCl)c1ccc2c(c1)OCCN2CC(=O)N1CCC(C(=O)Nc2ccc(C(=O)NCCCCCCC(=O)NO)cc2)CC1 | U-87 MG | MTT | – | – | EC50 | > 50 µM
O=C(Nc1ccc(-c2cn(Cc3ccc(Cl)cc3)nn2)cc1)Nc1ccccc1Br | PC-9 | CCK-8 | 20 µM | 72 h | viability | 98.3%
CCCCCCCCCCCCCCCCCCOc1ccccc1CC(=O)OCC[N+]1(C)CCCC1 | EKVX | SRB | 10 µM | – | inhibition | 46.1%
NCCC(=O)Nc1ccccc1/N=c1\cc(-c2ccc3c(c2)OCCO3)oc2cc(F)ccc12 | HCT-116 | CCK-8 | 1 µM | – | inhibition | 11.5%
COc1ccc(NC(=O)NCc2cn(Cc3ccccc3C)nn2)cc1 | PC-9 | CCK-8 | 50 µM | 72 h | viability | 109%
O=C(Nc1ccc(Cl)cc1)Nc1cccc(-c2cn(Cc3cccc(Cl)c3)nn2)c1 | PC-9 | CCK-8 | 20 µM | 72 h | viability | 102%
O=C(Nc1cccc(F)c1)Nc1nc2cc(-c3ccc4ncn(CCN5CCOCC5)c(=O)c4c3)ccc2s1 | PC-9 | MTT | – | 72 h | IC50 | > 20 µM
COc1ccc(NC(=O)NCc2cn(Cc3ccc(Cl)cc3)nn2)cc1 | PC-9 | CCK-8 | 50 µM | 72 h | viability | 104%
O=C(NCc1cn(Cc2cccc(Cl)c2)nn1)Nc1ccc(Cl)cc1 | PC-9 | CCK-8 | 50 µM | 72 h | viability | 90%
COc1ccc(NC(=O)Nc2cccc(-c3cn(Cc4cccc(Cl)c4)nn3)c2)cc1 | PC-9 | CCK-8 | 20 µM | 72 h | viability | 143%
O=C(Nc1cccc(-c2cn(Cc3ccc(Cl)cc3)nn2)c1)Nc1ccccc1Br | PC-9 | CCK-8 | 20 µM | 72 h | viability | 130%
COc1ccc(NC(=O)Nc2ccc(-c3cn(Cc4cccc(Cl)c4)nn3)cc2)cc1 | PC-9 | CCK-8 | 20 µM | 72 h | viability | 98.2%
CCCCCCCCCCCCCCCCCCOc1ccccc1CC(=O)OCC[N+](C)(C)C | EKVX | SRB | 10 µM | – | inhibition | 53.1%
